Data set [1] has as its target T1, Amine oxidase [flavin-containing] B (Bos taurus, UniProt P56560).
T1 sequence (P56560 whole entry): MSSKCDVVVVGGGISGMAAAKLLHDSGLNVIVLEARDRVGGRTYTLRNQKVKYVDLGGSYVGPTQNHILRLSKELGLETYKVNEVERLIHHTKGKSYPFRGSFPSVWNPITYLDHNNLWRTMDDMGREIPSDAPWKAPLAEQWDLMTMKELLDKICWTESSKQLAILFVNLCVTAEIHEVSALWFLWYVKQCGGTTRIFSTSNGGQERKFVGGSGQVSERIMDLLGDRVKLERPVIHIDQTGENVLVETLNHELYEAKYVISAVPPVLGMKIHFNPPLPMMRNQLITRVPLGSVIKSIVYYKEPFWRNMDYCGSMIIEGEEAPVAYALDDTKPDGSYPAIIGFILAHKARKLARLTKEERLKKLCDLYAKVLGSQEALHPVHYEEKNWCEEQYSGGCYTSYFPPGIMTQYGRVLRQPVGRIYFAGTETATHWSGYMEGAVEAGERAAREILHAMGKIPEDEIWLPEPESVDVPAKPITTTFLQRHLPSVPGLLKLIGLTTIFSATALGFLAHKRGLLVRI
Nature of the data set: Rate of oxidation against monoamine oxidase-B (MAO-B). In a few lines: (§1)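 Beef liver mitochondrial MAO-B, purified, 0.1 unit in 50 mM sodium phosphate pH 7.2 with 0.2% reduced Triton X-100. Substrate at 3 mM (3.0 mM). Initial rate of dihydropyridinium product formation read spectrophotometrically at its λmax (345 nm for MPDP⁺, 360 nm for the tricyclic products), in nmol min⁻¹ mL⁻¹. Controls held 10⁻⁶ M pargyline.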

The target of data set [2] is T2, Dopamine receptor (Mus musculus) (UniProt P51436+Q8BLD9+Q61616+P61168+P30728). The data set is described as follows: (§2) Black mice were injected intraperitoneally with 100 uMol of test compound and Striatal levels of Dopamine in mice measured after 1 month. It is filed as functional. Summed up:
(§3)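 Male C-57 black mice, 8–10 weeks old, 25–30 g, six per data point. Dosed ip at 100 μmol/kg in 50 μL normal saline every hour for 4 h; controls received saline only. Times counted from the last injection. Striata dissected and stored at −80 °C. Dopamine measured by HPLC with electrochemical detection after alumina extraction, with DHBA as internal standard; reported as ng/mg tissue.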

Data set [3] addresses T2, Dopamine receptor (Mus musculus). The data set is described as follows: Black mice were injected intraperitoneally with 100 uMol of test compound and Striatal levels of dopamine in mice measured after 24 hours. Format: functional. Summed up: as §3
For data set [4] the target is unchanged. Nature of the data set: Black mice were injected intraperitoneally with 100 uMol of test compound and Striatal levels of dopamine in mice measured after 1 week. It is filed as functional. In a few lines: as §3
For data set [5] the target is unchanged. The data set is described as follows: (§4) Black mice were injected intraperitoneally with 100 uMol /kg of test compound and Striatal levels of dopamine in mice measured after 4 hours. Format: functional. In a few lines: as §3
In data set [6] the test system is Mus musculus. The description is as §2. It is filed as functional. Summed up: as §3
In data set [7] the test system is Mus musculus. The data set is described as follows: Black mice were injected intraperitoneally with 100 uMol of test compound and Striatal levels of Dopamine in mice measured after 24 hours. Format: functional. Summed up:
as §3

In data set [8] the target is T1, Amine oxidase [flavin-containing] B. Nature of the data set: Rate of oxidation against monoamine oxidase B. Summed up:
as §1

The subject of data set [9] is Mus musculus. The data set is described as follows: Black mice were injected intraperitoneally with 100 uMol of test compound and Striatal levels of Dopamine in mice measured after 1 week. It is filed as functional. In a few lines:
as §3

The target in data set [10] is T1, Amine oxidase [flavin-containing] B. The data set is described as follows: Binding affinity against Monoamine oxidase B. In a few lines: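 Beef liver mitochondrial MAO-B, purified and cleared of heme protein by sucrose-gradient centrifugation; 0.02 unit enzyme in 50 mM sodium phosphate pH 7.2 with 0.2% (w/v) reduced Triton X-100. Inhibitor at 0–500 μM or 0–100 μM against benzylamine 0.17–3.3 mM. Oxidation followed at 250 nm as initial rates. Lineweaver–Burk plots; Ki taken from secondary replots of slope vs inhibitor concentration.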

In data set [11] the test system is Mus musculus. Described as §4. Format: functional. Summed up:
as §3

Structures are written as SMILES.

Rate of oxidation, Dopamine level and Ki data for 4 compounds are collected here from ChEMBL document CHEMBL1124403, “Studies on semirigid tricyclic analogues of the nigrostriatal toxin 1-methyl-4-phenyl-1,2,3,6-tetrahydropyridine” (J Med Chem, 1989).

Compound `CN1CC=C(c2ccccc2)CC1` returned a Rate of oxidation in data set [1] of 25.87 nM min-1 ml-1. Also, the Dopamine level in data set [2] turned out to be 5 ng/mg; in [3] it was 6.5 ng/mg; in data set [4], 2.7 ng/mg; in [5], 4.8 ng/mg.

As a reminder, the Ki is a dissociation constant, usually derived from enzyme kinetics or from competition with a known ligand. Read a high Ki as weaker binding. As to `CN1CCC2C(=Cc3ccccc32)C1` (centres undefined), the Dopamine level with Mus musculus [6] came out at 19.2 ng/mg; with Mus musculus [7], 30.3 ng/mg; with Mus musculus [9], 16.4 ng/mg; in the data set with Mus musculus [11] it was 4.3 ng/mg. In [8], the Rate of oxidation stood at 0 nM min-1 ml-1. Further, the affinity in data set [10], expressed as Ki, was 65 µM.

For `CN1CCC2=C(Cc3ccccc32)C1`, the Dopamine level turned out to be 21.9 ng/mg in the data set with Mus musculus [6], 24.5 ng/mg in the data set on Mus musculus [7], 18.2 ng/mg with Mus musculus [9] and 6.5 ng/mg in the data set on Mus musculus [11]. In [8], this compound came in with a Rate of oxidation of 0.21 nM min-1 ml-1. The compound further yielded a Ki in data set [10] of 75 µM.

Compound `CN1CCc2c([nH]c3ccccc23)C1` registered a Rate of oxidation in data set [8] of 0.1 nM min-1 ml-1. In data set [10], this compound had a Ki of 400 µM.
